A short description of data set [1]: folding enthalpy; higher = less favourable; fluorescence melt of hairpins on a sequencing array, two-state fit. Conditions: sodium 0.088 M. In a few lines:
(§1)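 Melting temperature and folding enthalpy were obtained by bootstrapped two-state fitting. Fits used Cy3 fluorescence of library hairpins with annealed Cy3 and quencher oligos on a sequenced MiSeq flow cell, imaged in 50 mM Na-HEPES pH 8.0, 25 mM NaCl in 2.5 °C steps up to 60 °C and normalised to pre-quench Cy3 and control constructs. Four replicates were combined by inverse-variance weighting, and fitted temperatures were raised by 9.35 °C to match UV melts.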

The nature of data set [2]: melting temperature; fluorescence melt of hairpins on a sequencing array, two-state fit, raised by 9.35 °C to match UV melts. Conditions: sodium 0.088 M. An outline of the steps: as §1

For GCAGCAGGAAACTGCTAC (.(((((....))))).), in data set [1], the folding enthalpy is -13.4 kcal/mol. Moreover, in data set [2], the Tm amounted to 44.7 °C.
As to GCAGCAGGAAACTGTTGC (((.(((....))).))), the folding enthalpy in data set [1] was -52.3 kcal/mol. Moreover, in data set [2], the Tm came out at 52.1 °C.
Consider GCAGCCGAAAGGCCTGC ((((((....))).))), for which the folding enthalpy in data set [1] was -25.5 kcal/mol. In addition, the Tm in data set [2] is 61.3 °C.
The matching figures for GCAGCCGAAAGGCCTTGC ((((((....)))..))): -10.6 kcal/mol and 35.7 °C.
As for GCAGCCGAAAGGCTTGC ((((((....))).))), the folding enthalpy in data set [1] is -15.3 kcal/mol. Further, in data set [2], the Tm is 62 °C.
In the case of GCAGCCGAAAGGCTTTGC ((((((....)))..))), the folding enthalpy in data set [1] was -10.2 kcal/mol. Moreover, the Tm in data set [2] amounted to 42.2 °C.
In the case of GCAGCCGGAAACGACCGC ((.(.((....)).).)), the folding enthalpy in data set [1] is -20.9 kcal/mol. In addition, the Tm in data set [2] stood at 31.2 °C.
Take GCAGCCGGAAACGGCCGC ((.((((....)))).)): the folding enthalpy in data set [1] was -17.2 kcal/mol. The Tm in data set [2] amounted to 58.9 °C.
Consider GCAGCGCCGAAAGGCTGC (((..(((....)))))), for which the folding enthalpy in data set [1] is -14.7 kcal/mol. Moreover, the Tm in data set [2] worked out at 53.9 °C.
With GCAGCGCGAAAGCGTAGC ((..(((....)))..)), the folding enthalpy in data set [1] was -15.9 kcal/mol. Besides, in data set [2], the Tm was 56.4 °C.
Taken in the same sequence, the figures for GCAGCGCGAAAGCTATGC (((..((....))..))) were -16.8 kcal/mol and 45.2 °C.
The matching figures for GCAGCGGGAAACCACCGC ((.(.((....)).).)): -14.2 kcal/mol and 39.8 °C.
Regarding GCAGCTCGAAAGAGGTGC (((.(((....))).))), the folding enthalpy in data set [1] was -29.4 kcal/mol. Also, the Tm in data set [2] was determined as 67.5 °C.
On to GCAGCTGGAAACAGTTGC (((.(((....))).))), for which the folding enthalpy in data set [1] is -51.6 kcal/mol. Further, in data set [2], the Tm worked out at 53.1 °C.
Consider GCAGGACGAAAGTCATGC (((.(((....))).))), for which the folding enthalpy in data set [1] is -37.9 kcal/mol. In data set [2], the Tm came to 66.3 °C.
Take GCAGGAGGAAACCCCTGC (((((.(....).))))): the folding enthalpy in data set [1] was -41.4 kcal/mol. Besides, the Tm in data set [2] was 50.9 °C.
Turning to GCAGGAGGAAACTCCCAC (..((((....))))..), the folding enthalpy in data set [1] is -16.8 kcal/mol. For the same sequence, the Tm in data set [2] turned out to be 25.8 °C.
Consider GCAGGCCCGAAAGGGTGC (((..(((....)))))), for which, in data set [1], the folding enthalpy was -13.1 kcal/mol. Moreover, in data set [2], the Tm was found to be 41.9 °C.
The matching figures for GCAGGCGAAAGCCAGTGC ((((((....)))..))): -18.9 kcal/mol and 49.5 °C.
As to GCAGGCGAAAGCCATTGC ((((((....)))..))), the folding enthalpy in data set [1] was -13.2 kcal/mol. In addition, the Tm in data set [2] is 42.7 °C.
On to GCAGGCGAAAGCCCTTGC ((((((....)))..))), for which, in data set [1], the folding enthalpy was -11.9 kcal/mol. In addition, the Tm in data set [2] turned out to be 38.9 °C.
For the sequence GCAGGCGCGAAAGCGTGC (((..(((....)))))), the folding enthalpy in data set [1] was -13.3 kcal/mol. The Tm in data set [2] is 49.4 °C.
Taken in the same sequence, the figures for GCAGGCGGAAACACCCGC ((.((.(....).)).)) were -12.6 kcal/mol and 36.1 °C.
As to GCAGGCGGAAACGTCTGC ((((.((....)).)))), the folding enthalpy in data set [1] was -35.3 kcal/mol. In addition, the Tm in data set [2] came to 63.1 °C.
In the case of GCAGGGCGAAAGCAATGC (((..((....))..))), the folding enthalpy in data set [1] is -24.1 kcal/mol. In addition, the Tm in data set [2] came out at 59.9 °C.
With GCAGGGCGAAAGCCACGC ((..(((....)))..)), in data set [1], the folding enthalpy was -15.2 kcal/mol. In addition, in data set [2], the Tm stood at 52.2 °C.
As for GCAGGGCGAAAGCCGAGC ((..(((....)))..)), in data set [1], the folding enthalpy is -14.9 kcal/mol. Also, in data set [2], the Tm is 50.1 °C.
As for GCAGGGCGAAAGCCTAGC ((..(((....)))..)), the folding enthalpy in data set [1] is -18.9 kcal/mol. Also, in data set [2], the Tm was 55.2 °C.
With GCAGGGCGAAAGCGCCGC ((.(.((....)).).)), in data set [1], the folding enthalpy was -15.7 kcal/mol. Further, the Tm in data set [2] was 52.6 °C.
Consider GCAGGGCGAAAGCTCAGC ((.(.((....)).).)), for which, in data set [1], the folding enthalpy was -18.4 kcal/mol. Further, the Tm in data set [2] was found to be 48.3 °C.
For the sequence GCAGGGCGAAAGCTCGGC ((.(.((....)).).)), the folding enthalpy in data set [1] was -20.6 kcal/mol. Further, the Tm in data set [2] is 59.2 °C.
In the case of GCAGGGGAAACCCTGC ((((((....)))))), in data set [1], the folding enthalpy is -34.9 kcal/mol. The Tm in data set [2] is 68.1 °C.
Turning to GCAGGGGGAAACCCCCAC (..((((....))))..), the folding enthalpy in data set [1] was -9.57 kcal/mol. Besides, the Tm in data set [2] came to 33.1 °C.
Turning to GCAGGGGGAAACCCTTGC (((.(((....))).))), the folding enthalpy in data set [1] was -30.8 kcal/mol. For the same sequence, the Tm in data set [2] stood at 52.2 °C.
Consider GCAGGGGGAAACCTCTGC ((((.((....)).)))), for which, in data set [1], the folding enthalpy is -39.1 kcal/mol. Further, the Tm in data set [2] amounted to 55 °C.
Taken in the same sequence, the figures for GCAGGTGGAAACACCCGC ((.((((....)))).)) were -23.4 kcal/mol and 50 °C.
Regarding GCAGGTGGAAACACTTGC (((.(((....))).))), in data set [1], the folding enthalpy was -35.2 kcal/mol. Moreover, in data set [2], the Tm turned out to be 51.5 °C.

For the origin of these results see the array DNA melting data of Ke et al. (doi:10.1101/2024.01.08.574731).
